Drawing on ChEMBL document CHEMBL1124871, “Synthesis and antiviral activity of some acyclic and C-acyclic pyrrolo[2,3-d]pyrimidine nucleoside analogues” (J Med Chem, 1990), this text covers selectivity ratio and IC50 for 32 compounds.

Usually IC50 stands for the concentration that inhibits the measured activity by half. Low values mean greater potency in that assay, high ones weaker potency in that assay.

Tested on in one series: not listed separately
The series is described as follows: Therapeutic ratio at 400 uM toxicity to Alex cells. Format: cell-based. The note with it: human.
For `N#Cc1cn(COC(CO)CO)c2nc(N)nc(O)c12`, the selectivity ratio amounted to 133. On to `CSc1c(C#N)c2c(N)ncnc2n1COC(CO)CO`, for which the selectivity ratio at 400 µM came to 40.

The test system of the next series is Human immunodeficiency virus. In words: Inhibitory activity against HIV in Alex cells. The note with it: Human immunodeficiency virus 1, Alex. Format: functional, organism-based. An outline of the steps:
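Alex cells preinfected with HIV for 3 h at 37 °C; compounds added in 3- or 5-fold dilutions (four for screening, eight for confirmation). Incubated 8 days at 37 °C in CO2, medium/sample changed on day 4. Reverse transcriptase measured on day 8. Uninfected cells exposed to the same dilutions for cytotoxicity. IC50 recorded.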
As for `CSc1c(C#N)c2c(N)ncnc2n1CC(O)CCO` (centres undefined), the IC50 came to 100 µM. The same measure, in the same setting: the result for `NC(=O)c1cn(CC(O)CO)c2nc(N)nc(O)c12` (centres undefined) reads over 200 µM; that for `CSc1c(C(N)=O)c2c(O)nc(N)nc2n1CC(O)CCO` (centres undefined), over 200 µM.

On to `CSc1c(C(N)=O)c2c(N)ncnc2n1COCCO`, for which the IC50 is over 200 µM. On the same count and under the same terms, as for `CSc1c(C(N)=O)c2c(O)nc(N)nc2n1COC(CO)CO`, the figure is over 200 µM; as for `N#Cc1cn(COCCO)c2ncnc(N)c12`, 46 µM; as for `N#Cc1cn(CC(O)CCO)c2nc(N)nc(O)c12` (centres undefined), over 200 µM. Still for that read-out and setting: the result for `Cc1cn([C@H]2C[C@H](N=[N+]=[N-])[C@@H](CO)O2)c(=O)[nH]c1=O` [ZIDOVUDINE] reads 0.01 µM. Still for that read-out and setting: as for `NC(=O)c1cn(CC(O)CCO)c2ncnc(N)c12` (centres undefined), the figure is over 200 µM; as for `NC(=O)c1cn(CC(O)CO)c2ncnc(N)c12` (centres undefined), over 200 µM; as for `N#Cc1cn(CC(O)CCO)c2ncnc(N)c12` (centres undefined), over 200 µM. In turn, `NC(=O)c1cn(COCCO)c2nc(N)nc(O)c12` came in with an IC50 of over 200 µM. On the same count and under the same terms, the result for `CSc1c(C(N)=O)c2c(N)ncnc2n1CC(O)CO` (centres undefined) reads over 200 µM. For `NC(=O)c1cn(COCCO)c2ncnc(N)c12`, the IC50 was over 200 µM. `N#Cc1cn(COC(CO)CO)c2nc(N)nc(O)c12` gave an IC50 of 3 µM. On to `NC(=O)c1cn(COC(CO)CO)c2nc(N)nc(O)c12`, for which the IC50 was over 200 µM. On the same count and under the same terms, the result for `CSc1c(C#N)c2c(N)ncnc2n1COCCO` reads over 200 µM. Still for that read-out and setting: as for `N#Cc1cn(CC(O)CO)c2nc(N)nc(O)c12` (centres undefined), the figure is over 200 µM; as for `CSc1c(C(N)=O)c2c(N)ncnc2n1CC(O)CCO` (centres undefined), over 200 µM.

Compound `CSc1c(C#N)c2c(O)nc(N)nc2n1CC(O)CCO` (centres undefined) displayed an IC50 of over 200 µM. Still for that read-out and setting: the result for `CSc1c(C#N)c2c(O)nc(N)nc2n1COCCO` reads over 200 µM.

`CSc1c(C(N)=O)c2c(N)ncnc2n1COC(CO)CO` registered an IC50 of over 200 µM. On the same count and under the same terms, the result for `CSc1c(C#N)c2c(N)ncnc2n1CC(O)CO` (centres undefined) reads over 200 µM; that for `CSc1c(C#N)c2c(O)nc(N)nc2n1COC(CO)CO`, over 200 µM.

`N#Cc1cn(CC(O)CO)c2ncnc(N)c12` (centres undefined) displayed an IC50 of 197 µM.

With `CSc1c(C#N)c2c(N)ncnc2n1COC(CO)CO`, the IC50 came out at 20 µM. The same measure, in the same setting: the result for `N#Cc1cn(COCCO)c2nc(N)nc(O)c12` reads over 200 µM. On the same count and under the same terms, the result for `CSc1c(C#N)c2c(O)nc(N)nc2n1CC(O)CO` (centres undefined) reads over 200 µM.

For the compound `NC(=O)c1cn(COC(CO)CO)c2ncnc(N)c12`, the IC50 is over 200 µM. On the same count and under the same terms, as for `NC(=O)c1cn(CC(O)CCO)c2nc(N)nc(O)c12` (centres undefined), the figure is over 200 µM. On the same count and under the same terms, the result for `CSc1c(C(N)=O)c2c(O)nc(N)nc2n1CC(O)CO` (centres undefined) reads over 200 µM.

The next series relates to Human alphaherpesvirus 2. In words: Inhibitory activity against herpes simplex virus. It is filed as functional, organism-based.
Details: not given
An outline of the steps: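 One-day-old confluent HEp-2 monolayers preinfected 1.5 h at 37 °C with HSV-2 (G and Lovelace strains); 3-fold dilutions over seven points, 72 h at 37 °C. Virus presence and toxicity scored visually by CPE. Uninfected cells with compound served as cytotoxicity control; virus inoculum checked by back-titration. IC50 recorded.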
`Nc1nc2c(ncn2COC(CO)CO)c(=O)[nH]1` [GANCICLOVIR]: half-maximal inhibition (IC50) was put at 32 µM.
